Assay: Toxicity liver stage against HepG2, at 10uM
Format: cell-based
Set-up: test concentration 10 uM, cell line HepG2-A16-CD81EGFP
Details: human, HepG2-A16-CD81EGFP cells; read-out: INHIBITION
Procedure, shortened: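 Uninfected HepG2-A16-CD81EGFP cells, 3 × 10^3 per well, 1536-well, plated on prespotted compound at 10 μM final, parasite-free screening media added to match infected plates; puromycin 10 μM positive, DMSO 0.5% negative; run in parallel with 48 h PbLuc assay at 37 °C, 5% CO2; viability by CellTiter-Glo luminescence, normalized to controls.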

| SMILES | cytotoxicity at 10 µM [%] |
| --- | --- |
| COc1nc2c(cc1C(=O)NC(C)Cc1cc(C)n[nH]1)CCC2 (stereo not given) | -137 |
| c1cnc(CC2CCN(c3cnccn3)CC2)cn1 | 4.44 |
| Cc1ccc(C(=O)N2CC[C@@H]3[C@H]2CCC(=O)N3c2ccccc2)o1 | -3.89 |
| Cc1cc(S(=O)(=O)N2CCCN3CCCC3C2)ccc1F (stereo not given) | 17 |
| Cc1c(C2NC3(CCCC3)C(=O)N2CC2CC2)cc(C#N)n1C (stereo not given) | -1.99 |
| CS(=O)(=O)N[C@@H]1CN(C(=O)c2ccccn2)C[C@@H]2CCCO[C@@H]21 | -74.8 |
| CC(=O)Nc1nc(C(=O)NC(C)c2ccc(C#N)cc2)cs1 (stereo not given) | -10.5 |
| CC(N)Cc1ccccc1Sc1ccc(O)cc1 (stereo not given) | 3.76 |
| CN(C)c1ccccc1CN1CCCCC1CNS(C)(=O)=O (stereo not given) | 0.212 |
| O=C(C1CC1)N1CCCC1C1CCN(Cc2ccccc2)CC1 (stereo not given) | -9.37 |
| NCc1cc(-c2ccccc2)n2nccc2n1 | -14.7 |
| Cc1cc(C)nc(N2CC[C@@]3(O)CCN(S(=O)(=O)N(C)C)C[C@H]3C2)n1 | 3.5 |
| Cc1nsc(N2CCCN(C(=O)c3ccc4[nH]ccc4c3)CC2)n1 | 0.997 |
| COc1ccsc1C(=O)NCCNc1ccccc1 | -4.15 |
| CCC(=O)Nc1ccc2c(ccn2CCOC)c1 | 3.54 |
| O=C1NC2(CCN(Cc3ccc(F)cc3)CC2)CC1c1ccncc1 (stereo not given) | 3.16 |
| CCn1ncc(CN2CCCC(n3c(=O)oc4ccccc43)C2)c1C (stereo not given) | 1.83 |
| Cn1ccc(C(=O)NCc2ccccc2CN2CCCCC2)cc1=O | -2.51 |
| COc1cc(CNC2CCCN(c3ncccn3)C2)cc2c1OCO2 (stereo not given) | 6.26 |
| CC(C)(C)N1CC(C(=O)N2CCN(CCn3cccc3)CC2)CC1=O (stereo not given) | 18.7 |
| NC1(CNC(=O)c2cc3ccccc3[nH]2)CCCC1 | 15.5 |
| Cc1ccc(CN2CCC3(CCC(=O)N3CC(=O)N(C)C)CC2)s1 | -2.45 |

| SMILES | cytotoxicity at 10 µM [%] |
| --- | --- |
| COCc1nc(CNC(=O)c2cc(C)c(C)[nH]c2=O)no1 | 4.19 |
| Oc1nc(-c2cnccn2)nc2c1CCN(Cc1ccccn1)C2 | 1.51 |
| COc1ccc2c(c1)CC(NCc1cccc(CO)c1)CC2 (stereo not given) | -51.8 |
| O=c1[nH]c(CN2CCCC(Cn3cncn3)C2)nc2ccccc12 (stereo not given) | -12.4 |
| COc1ccc(CNC(=O)NC(C)Cn2cccn2)cc1O (stereo not given) | -3.1 |
| O=C(c1ccc2c(c1)OCO2)N1CCCC(n2cccn2)C1 (stereo not given) | -8.4 |
| O=C(N1CCOCC1)N1CCN(c2ccc(Cl)nn2)C(=O)C1 | 8.57 |
| O=C(NCCNc1ccc(C(F)(F)F)cn1)c1ccc(F)cc1Cl | -7.65 |
| CC(C)c1nc2oc(C(=O)N3CCOCC3)c(N)c2c2c1CCCC2 | -3.71 |
| Cn1cc(CN2CCCN(C(=O)c3cc[nH]n3)CC2)cn1 | -8.72 |
| CC(CN1CCCC1=O)NC(=O)NCc1ccccc1-n1cccn1 (stereo not given) | 3.33 |
| CC(C(N)=O)N1CCN(c2ncc(Br)cn2)CC1 (stereo not given) | 3.23 |
| Cc1cc(NC(=O)NCC2CCOC2)no1 (stereo not given) | 4.43 |
| Cc1ccc(CC(=O)N(C)CC2(O)CCN(c3ccccn3)C2)s1 (stereo not given) | -10.4 |
| CO[C@@H]1CC[C@H]2[C@H]1OCCN2CC1CC1 | 11.4 |
| Cc1cc(C2CCCN(C(=O)Cc3csc(C(C)C)n3)C2)n[nH]1 (stereo not given) | -7.27 |
| CN(Cc1cccs1)c1nc2c(cnn2C(C)(C)C)c(=O)[nH]1 | 9.75 |
| O=C(c1ccco1)N1CCOCC2(C1)CN(c1ccccc1)C(=O)CO2 (stereo not given) | -10.1 |
| Cc1nc(NCCN2CCCC2=O)cc(C2CN(C)CCO2)n1 (stereo not given) | -10.5 |
| Cc1ccc(NC2(C(=O)NCCCc3c(C)n[nH]c3C)CCCC2)cc1 | -10.1 |
| O=C(c1ccccn1)N1CCC2(CNS(=O)(=O)c3cnccc3O2)C1 (stereo not given) | 14.5 |
| CC(=O)N1Cc2ccccc2C[C@H]1C(=O)N(C)CCc1ccccn1 | -3.27 |

| SMILES | cytotoxicity at 10 µM [%] |
| --- | --- |
| Cn1cnnc1C1CCN(C(=O)COCc2ccccc2Cl)CC1 | -6.07 |
| Cc1ncsc1CCN(C)Cc1cc2n(n1)CCN(S(C)(=O)=O)C2 | -12.8 |
| O=C1NCCO[C@H]2CN(C(=O)CC3Cc4ccccc4C3)CC[C@@H]12 | -106 |
| CSc1ccc(NCC(=O)NCC(=O)N2CCCC2)cc1F | 2.63 |
| Cc1nc(-c2ccncc2)nc(N(C)CCc2ccncc2)c1C | 11.6 |
| Cc1nc(CN2CCC3(CCN(Cc4cnn(C)c4)CC3)C2=O)cs1 | 2.34 |
| CC(C)CN1CCn2nc(CNc3ncnc4[nH]cnc34)cc2C1 | 6.88 |
| Cc1cc(C(=O)N(C)Cc2ccn[nH]2)c(NC(=O)C(C)(C)C)s1 | 2.72 |
| COc1ccccc1CN1C(=O)O[C@@H]2CN(c3ccccn3)C[C@@H]21 | 5.97 |
| CCn1cc2c(n1)CN(Cc1ccc(C)o1)CC2COCC1CC1 (stereo not given) | -80.7 |
| CC(C)CN1CCCn2nc(CNC(=O)CCN)cc2C1 | -20.5 |
| COC(=O)c1ccc(NC(=O)[C@@H]2CCCN2C(=O)c2ccco2)s1 | -3.45 |
| CCN(C)C(=O)Cn1c(-c2ccco2)nn(-c2ccccc2OC)c1=O | 0.832 |
| Cc1ccccc1-n1ncc2c(=O)n(CCN3CCCC3)cnc21 | -11.3 |
| CCOc1cc(C(=O)N2CCN(C)CC2)cc2occc12 | 7 |
| O=C1N(CC2CC2)C2(CCSCC2)NC12CCCC2 | -150 |
| Cc1cc(C2CCCN(CCS(=O)(=O)c3ccccc3)C2)n[nH]1 (stereo not given) | -16.7 |
| Cc1nn(-c2ccccc2)c(C)c1CNC(=O)NC1CC(=O)N(C)C1 (stereo not given) | -2.17 |
| CCc1nnc(SCC(=O)Nc2cc(C(C)(C)C)nn2C)[nH]1 | 7.28 |
| CC(C)Oc1ncnc2c1CCN(Cc1ccoc1)CC2 | 2.56 |
| O=C(C1CCC1)N1CCC2(COCc3cnc(N4CCOCC4)nc32)C1 (stereo not given) | -11.8 |
| CN1CCN(c2ccncc2S(=O)(=O)N2CCCCC2)CC1 | -6.84 |

| SMILES | cytotoxicity at 10 µM [%] |
| --- | --- |
| c1cc(CNCc2ccnc(N3CCOCC3)c2)c2c(c1)OCCO2 | -4.66 |
| CCS(=O)(=O)CC(=O)Nc1c(C)cnn1Cc1cc(F)ccc1F | -4.96 |
| O=C(O)CN(C(=O)c1ccccc1)[C@H]1C[C@H]2CCOC[C@H]2C1 | -1.03 |
| CC[C@H]1CN2CC[C@H]1C[C@@H]2CNC(=O)Nc1cccc(C(F)(F)F)c1 | 0.676 |
| Cn1ccnc1CN1CCN2C[C@H](OCc3ccccc3)C[C@H]2C1 | 9.37 |
| Cc1ncsc1C(=O)Nc1ccccn1 | 11.3 |
| CCC(CO)NCc1ccc(-c2ccccc2)o1 (stereo not given) | 4.42 |
| Cc1nc(CC2CCN(C(=O)C(c3ccccc3C)N(C)C)CC2)no1 (stereo not given) | 4.66 |
| COc1ccc(CCC(=O)N2CCCCC2Cn2cccn2)cc1F (stereo not given) | -8.7 |
| CCn1nc(C)c(NC(=O)CCn2ncc3cc(C)ccc32)c1C | 10.8 |
| CCS(=O)(=O)N1Cc2ccccc2CC1C(=O)OCc1c(C)noc1C (stereo not given) | -9.26 |
| Cc1ccc(C(=O)NCCCS(=O)(=O)c2ccccc2)c(=O)[nH]1 | -4.97 |
| COCCN1CCn2cc(CN(C)Cc3ccco3)nc2C1 | -74.9 |
| O=C(CC1CC1)N1C[C@@H]2CN(c3ccccc3)C(=O)[C@@H]2C1 | -1.48 |
| COc1ccc(-c2nc(CNC3CCc4nc(C)nn4C3)no2)cc1 (stereo not given) | -3.42 |
| Cn1cccc1-c1cc(C(=O)N2CC(c3cccnc3)C2)[nH]n1 | -13.7 |
| Nc1cc(-c2cncnc2C2CCN(C(=O)c3ccccc3)C2)ccn1 (stereo not given) | 1.32 |
| Cc1ccc(N2CCC3(CN(Cc4cccs4)CCC3(F)F)C2)nn1 (stereo not given) | 8.39 |
| COCCN(C)C[C@@H]1CN(C(=O)c2c(F)ccc(OC)c2F)C[C@@H]1CO | 0.45 |
| COc1cc(F)c(S(=O)(=O)Nc2cnc(O)cc2C)cc1OC | 5.66 |
| CCOCC1c2c(cnn2C)CCN1C(=O)c1cc(C)on1 (stereo not given) | -81.9 |
| CCc1cc(CN(C)Cc2nc(-c3sccc3C)oc2C)on1 | -3.81 |

| SMILES | cytotoxicity at 10 µM [%] |
| --- | --- |
| Cc1cccc(NC(=O)N2CCn3cnc(COCC4CC4)c3C2)c1 | 3.83 |
| CCc1nnc(CNC(=O)c2cc3c(nc2OC)CCC3)s1 | 0.156 |
| COC(=O)N1CCCCC1C(=O)N(C)Cc1cc(-c2cccnc2)no1 (stereo not given) | 0.83 |
| NCC(=O)N1CCCC(c2cncc(Nc3ncccn3)n2)C1 (stereo not given) | 0.848 |
| CC(C)c1ccc(OCCC(=O)N2CCC(CC(N)=O)CC2)cc1 | -14 |
| CN1CCN(S(=O)(=O)c2cccc(F)c2)Cc2cccnc21 | -110 |
| Cc1noc(C)c1CN(Cc1ccccc1)C(C)CN1CCOCC1 (stereo not given) | 7.97 |
| CC(C)(C)c1n[nH]cc1CNC1CCC(OCC(F)(F)F)CC1 (stereo not given) | -0.0197 |
| Cc1cccc(C(=O)N2CCn3c(CN4CCN(C)CC4)cnc3C2)n1 | -75.2 |
| O=C(NCc1ccccn1)c1cc2n(n1)CCNC2 | 1.19 |
| Cc1ccc(CN2CCC3(CC2)C(=O)N(CC(C)C)CCN3C)s1 | -3.63 |
| CCS(=O)(=O)N1CCCN(CCCOC)CC1 | 7.73 |
| O=C(c1cccc(Cn2ccnc2)c1)N1CCCC(n2cccn2)C1 (stereo not given) | -0.603 |
| CCn1cnnc1CNC(=O)N1CCC(O)CC1 | -4.86 |
| CCc1cccc2cc(CN)c(=O)[nH]c12 | 3.54 |
| Cn1cc(C(=O)NC2CCN(C(=O)NCC3CCSCC3)CC2)cn1 | 4.02 |
| Cc1cc(CNC(=O)N2CCN(C(C)c3cccnc3)CC2)c(C)o1 (stereo not given) | -8.54 |
| CC(=O)N1CCC[C@H]1C(=O)NCCCN(C(C)C)S(C)(=O)=O | -13 |
| CCc1cnc(NCC2OCCc3ccccc32)nc1 (stereo not given) | -3.6 |
| Cc1ncsc1C(=O)NCCOc1ncc(Cl)cc1Cl | 7.67 |
| O=C(Nc1ccc(-c2nnc[nH]2)cc1)C1CCN1Cc1ccccc1 (stereo not given) | 9.73 |
| Cc1cncc(C(=O)N2CCC3(CC2)NC(=O)CC3c2ccccc2)c1 (stereo not given) | -78.1 |
